Assays:
[1] = system: NCI-H23; assay: Cytostatic activity against human NCI-H23 cells incubated for 3 days by SRB assay; format: functional; conditions: NCI-H23, 72 h
[2] = Selectivity index, ratio of CC50 for human HuH7 cells to EC50 for Hepatitis C virus subtype 1b replicons; format: toxicity, cell-based, Huh-7; conditions: read-out: Ratio CC50/EC50
[3] = Selectivity index, ratio of CC50 for human HuH7 cells to EC50 for Hepatitis C virus subtype 1a replicons; format: toxicity, cell-based, Huh-7; conditions: read-out: Ratio CC50/EC50
[4] = Cytostatic activity against human Hs578 cells incubated for 3 days by SRB assay; format: functional; conditions: Hs578, 72 h
[5] = Toxicity against human HuH7 cells incubated for 3 days by CellTiter 96 AQueous One Solution cell proliferation assay; format: cell-based, Huh-7
[6] = system: DU-145; assay: Cytostatic activity against human DU145 cells incubated for 3 days by SRB assay; format: functional; conditions: DU-145, 72 h
[7] = system: Hepatitis C virus; assay: Antiviral activity against Hepatitis C virus subtype 1b replicons infected in human HuH7 cells assessed as reduction in viral RNA levels by Rt-PCR; format: functional, organism-based, Hepacivirus hominis; conditions: genotype 1b, Huh-7
[8] = system: HCT-116; assay: Cytostatic activity against human HCT116 cells incubated for 3 days by SRB assay; format: functional; conditions: HCT-116, 72 h
[9] = system: Hepatitis C virus; assay: Antiviral activity against Hepatitis C virus subtype 1a replicons infected in human HuH7 cells assessed as reduction in viral RNA levels by Rt-PCR; format: functional, organism-based, Hepacivirus hominis; conditions: Huh-7
[10] = system: HepG2; assay: Cytotoxicity against human HepG2 cells incubated for 3 days by XTT assay; format: functional, cell-based; conditions: HepG2, 72 h
Summary of the method: (§1)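 Cell viability read by a metabolic XTT tetrazolium method after 3-day incubation of cells with compound. Values are from 2–4 independent experiments.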

[11] = system: CCRF-CEM; assay: Cytotoxicity against human CCRF-CEM cells incubated for 3 days by XTT assay; format: functional, cell-based; conditions: 72 h; summary of the method: as §1
[12] = Cytotoxicity against human HeLaS3 cells incubated for 3 days by XTT assay; format: functional, cell-based; conditions: HeLa S3, 72 h; summary of the method: as §1
[13] = system: HL-60; assay: Cytotoxicity against human HL60 cells incubated for 3 days by XTT assay; format: functional, cell-based; conditions: HL-60, 72 h; summary of the method: as §1

Structure (SMILES): C[C@@]1(O)[C@H](O)[C@@H](CO)O[C@H]1n1cc(-c2ccco2)c2c(N)ncnc21
- GI50 [1]: 6.08 µM
- selectivity ratio [2]: < 10
- selectivity ratio [3]: < 10
- GI50 [4]: 9.05 µM
- CC50 at 72 h [5]: 49.6 µM
- GI50 [6]: 8.89 µM
- EC50 [7]: 8.96 µM
- GI50 [8]: > 10 µM

Structure (SMILES): Nc1ncnc2c1c(I)cn2[C@@H]1O[C@H](CO)[C@@H](O)[C@@H]1O
- selectivity ratio [2]: < 10
- selectivity ratio [3]: < 10
- EC50 [9]: 1.39 µM
- CC50 at 72 h [5]: 9.97 µM
- IC50 [10]: 6.12 µM
- IC50 [11]: 7.02 µM
- IC50 [12]: 3.19 µM
- IC50 [13]: 6.44 µM
- EC50 [7]: 1.39 µM

Structure (SMILES): Nc1ncnc2c1c(-c1cccs1)cn2[C@@H]1O[C@H](CO)[C@@H](O)[C@@H]1F
- selectivity ratio [2]: < 10
- selectivity ratio [3]: < 10
- EC50 [9]: 2.8 µM
- CC50 at 72 h [5]: 42.9 µM
- IC50 [10]: > 10 µM
- IC50 [11]: 7.5 µM
- IC50 [12]: 5.6 µM
- IC50 [13]: > 10 µM
- EC50 [7]: 4.07 µM

Structure (SMILES): C[C@@]1(O)[C@H](O)[C@@H](CO)O[C@H]1n1cc(-c2cc3ccccc3o2)c2c(N)ncnc21
- selectivity ratio [2]: < 10
- selectivity ratio [3]: < 10
- EC50 [9]: 6.15 µM
- CC50 at 72 h [5]: 29.4 µM
- IC50 [11]: 7.81 µM
- IC50 [12]: > 10 µM
- IC50 [13]: > 10 µM
- EC50 [7]: 6.13 µM

Structure (SMILES): Nc1ncnc2c1c(-c1ccoc1)cn2[C@H]1C[C@H](O)[C@@H](CO)O1
- selectivity ratio [2]: < 10
- selectivity ratio [3]: < 10
- EC50 [9]: 24 µM
- CC50 at 72 h [5]: > 44 µM
- EC50 [7]: 5.26 µM

Structure (SMILES): Nc1ncnc2c1c(-c1ccsc1)cn2[C@@H]1O[C@H](CO)[C@@H](O)[C@@H]1F
- selectivity ratio [2]: < 10
- selectivity ratio [3]: < 10
- EC50 [9]: 10.9 µM
- CC50 at 72 h [5]: 24.4 µM
- EC50 [7]: 10.8 µM

Structure (SMILES): Nc1ncnc2c1c(-c1ccsc1)cn2[C@H]1C[C@H](O)[C@@H](CO)O1
- selectivity ratio [2]: < 10
- selectivity ratio [3]: < 10
- EC50 [9]: 11.4 µM
- CC50 at 72 h [5]: > 44 µM
- EC50 [7]: 5.91 µM

Structure (SMILES): Nc1ncnc2c1c(-c1cccs1)cn2[C@@H]1O[C@H](CO)[C@@H](O)[C@@H]1O
- selectivity ratio [2]: < 10
- selectivity ratio [3]: < 10
- EC50 [9]: 35.3 µM
- CC50 at 72 h [5]: > 44 µM
- IC50 [10]: 12.2 µM
- IC50 [11]: 4.25 µM
- IC50 [12]: 5.38 µM
- IC50 [13]: 13.5 µM
- EC50 [7]: 20.6 µM

Structure (SMILES): Nc1ncnc2c1c(-c1ccccc1)cn2[C@@H]1O[C@H](CO)[C@@H](O)[C@@H]1O
- selectivity ratio [2]: < 10
- selectivity ratio [3]: < 10
- EC50 [9]: > 44 µM
- CC50 at 72 h [5]: > 44 µM
- EC50 [7]: > 44 µM

Structure (SMILES): Nc1ncnc2c1c(-c1ccco1)cn2[C@@H]1O[C@H](CO)[C@@H](O)[C@@H]1F
- GI50 [1]: > 10 µM
- selectivity ratio [2]: < 10
- selectivity ratio [3]: < 10
- EC50 [9]: 15.7 µM
- GI50 [4]: 8.49 µM
- CC50 at 72 h [5]: > 44 µM
- GI50 [6]: 8.52 µM
- EC50 [7]: 12.1 µM
- GI50 [8]: > 10 µM

Structure (SMILES): C[C@@]1(O)[C@H](O)[C@@H](CO)O[C@H]1n1cc(-c2ccoc2)c2c(N)ncnc21
- selectivity ratio [2]: < 10
- selectivity ratio [3]: < 10
- EC50 [9]: 18.3 µM
- CC50 at 72 h [5]: > 44 µM
- EC50 [7]: 12.3 µM

Structure (SMILES): C[C@@]1(O)[C@H](O)[C@@H](CO)O[C@H]1n1cc(-c2ccsc2)c2c(N)ncnc21
- selectivity ratio [2]: < 10
- selectivity ratio [3]: < 10
- EC50 [9]: 36.3 µM
- CC50 at 72 h [5]: > 44 µM
- EC50 [7]: 15.5 µM

Structure (SMILES): COc1ccc(-c2cn([C@@H]3O[C@H](CO)[C@@H](O)[C@@]3(C)O)c3ncnc(N)c23)cc1
- selectivity ratio [2]: < 10
- selectivity ratio [3]: < 10
- EC50 [9]: 12 µM
- CC50 at 72 h [5]: > 44 µM
- EC50 [7]: 9.44 µM

Structure (SMILES): Nc1ncnc2c1c(-c1cccs1)cn2[C@H]1C[C@H](O)[C@@H](CO)O1
- selectivity ratio [2]: < 10
- selectivity ratio [3]: < 10
- EC50 [9]: 7.58 µM
- CC50 at 72 h [5]: > 44 µM
- EC50 [7]: 5.16 µM

Structure (SMILES): Nc1ncnc2c1c(-c1cn[nH]c1)cn2[C@@H]1O[C@H](CO)[C@@H](O)[C@@H]1F
- selectivity ratio [2]: < 10
- selectivity ratio [3]: < 10
- EC50 [9]: 22.4 µM
- CC50 at 72 h [5]: > 44 µM
- IC50 [11]: 9.07 µM
- IC50 [12]: > 10 µM
- IC50 [13]: > 10 µM
- EC50 [7]: 8.45 µM

Structure (SMILES): Nc1ncnc2c1c(-c1ccoc1)cn2[C@@H]1O[C@H](CO)[C@@H](O)[C@@H]1F
- selectivity ratio [2]: < 10
- selectivity ratio [3]: < 10
- EC50 [9]: 37 µM
- CC50 at 72 h [5]: > 44 µM
- EC50 [7]: 17 µM

Structure (SMILES): Nc1ncnc2c1c(-c1ccoc1)cn2[C@@H]1O[C@H](CO)[C@@H](O)[C@@H]1O
- selectivity ratio [2]: < 10
- selectivity ratio [3]: < 10
- EC50 [9]: 25.2 µM
- CC50 at 72 h [5]: > 44 µM
- IC50 [10]: 6.1 µM
- IC50 [11]: 4.67 µM
- IC50 [12]: 8.36 µM
- IC50 [13]: > 10 µM
- EC50 [7]: 22.5 µM

Structure (SMILES): C[C@@]1(O)[C@H](O)[C@@H](CO)O[C@H]1n1cc(-c2ccc3ccccc3c2)c2c(N)ncnc21
- selectivity ratio [2]: < 10
- selectivity ratio [3]: < 10
- EC50 [9]: 4.91 µM
- CC50 at 72 h [5]: 20.1 µM
- IC50 [11]: 3.95 µM
- IC50 [12]: > 10 µM
- IC50 [13]: > 10 µM
- EC50 [7]: 5.31 µM

Structure (SMILES): C[C@@]1(O)[C@H](O)[C@@H](CO)O[C@H]1n1cc(-c2cccs2)c2c(N)ncnc21
- selectivity ratio [2]: < 10
- selectivity ratio [3]: < 10
- CC50 at 72 h [5]: 48.1 µM
- EC50 [7]: 14.2 µM

Structure (SMILES): Nc1ncnc2c1c(-c1ccsc1)cn2[C@@H]1O[C@H](CO)[C@@H](O)[C@@H]1O
- selectivity ratio [2]: < 10
- selectivity ratio [3]: < 10
- EC50 [9]: 37.8 µM
- CC50 at 72 h [5]: > 44 µM
- IC50 [10]: > 15 µM
- IC50 [11]: 3.1 µM
- IC50 [12]: 7.03 µM
- IC50 [13]: 13 µM
- EC50 [7]: 34 µM

Structure (SMILES): C[C@@]1(O)[C@H](O)[C@@H](CO)O[C@H]1n1cc(-c2ccccc2)c2c(N)ncnc21
- selectivity ratio [2]: < 10
- selectivity ratio [3]: < 10
- EC50 [9]: 35.4 µM
- CC50 at 72 h [5]: > 44 µM
- EC50 [7]: 27.1 µM

Structure (SMILES): Nc1ncnc2c1c(-c1ccccc1)cn2[C@@H]1O[C@H](CO)[C@@H](O)[C@@H]1F
- selectivity ratio [2]: < 10
- selectivity ratio [3]: < 10
- EC50 [9]: 26.4 µM
- CC50 at 72 h [5]: > 44 µM
- EC50 [7]: 43.5 µM

Structure (SMILES): C[C@@]1(O)[C@H](O)[C@@H](CO)O[C@H]1n1cc(-c2cccc3ccccc23)c2c(N)ncnc21
- selectivity ratio [2]: < 10
- selectivity ratio [3]: < 10
- EC50 [9]: 24.7 µM
- CC50 at 72 h [5]: > 44 µM
- EC50 [7]: 24.1 µM

Structure (SMILES): C#Cc1cn([C@@H]2O[C@H](CO)[C@@H](O)[C@@H]2O)c2ncnc(N)c12
- selectivity ratio [2]: < 10
- selectivity ratio [3]: < 10
- EC50 [9]: 1.54 µM
- CC50 at 72 h [5]: 17.4 µM
- IC50 [10]: 9.86 µM
- IC50 [11]: > 10 µM
- IC50 [12]: 3.77 µM
- IC50 [13]: > 10 µM
- EC50 [7]: 1.75 µM

Structure (SMILES): Nc1ncnc2c1c(-c1ccco1)cn2[C@@H]1O[C@H](CO)[C@@H](O)[C@@H]1O
- selectivity ratio [2]: < 10
- selectivity ratio [3]: < 10
- EC50 [9]: 3.41 µM
- CC50 at 72 h [5]: > 44 µM
- IC50 [10]: 6.62 µM
- IC50 [11]: 6.64 µM
- IC50 [12]: 7.62 µM
- IC50 [13]: > 10 µM
- EC50 [7]: 3.02 µM

Structure (SMILES): Nc1ncnc2c1c(-c1ccco1)cn2[C@H]1C[C@H](O)[C@@H](CO)O1
- selectivity ratio [2]: < 10
- selectivity ratio [3]: < 10
- EC50 [9]: 11.1 µM
- CC50 at 72 h [5]: > 44 µM
- EC50 [7]: 4.16 µM

Source: ChEMBL document CHEMBL2069282, “Sugar-modified derivatives of cytostatic 7-(het)aryl-7-deazaadenosines: 2'-C-methylribonucleosides, 2'-deoxy-2'-fluoroarabinonucleosides, arabinonucleosides and 2'-deoxyribonucleosides” (Bioorg Med Chem, 2012)
